Assay results taken from PMC8851455 (ACS Omega, 2022).
“Also recorded” adds a separate entry of the source. Like-named read-outs stand apart in the source and are kept apart here.

Assays:
[1] = tested on: ERβ; details: competing with E2; cited from earlier work
[2] = tested on: MCF-7 cells; experiment: MCF-7 cell proliferation assay; format: cell-based, human
In short: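 MCF-7 cells exposed to test compound or E2 at six concentrations from 10–12 to 10–7 M in EA-free medium. Proliferation read as MTT product absorbance at 570 nm. Three independent trials, each in triplicate. % RME2 = 100 × (OD test − OD VC)/(max OD E2 − OD VC). EC50 from curve fitting. EEF = EC50 of E2/EC50 of sample. One-way ANOVA with Dunnett's test versus E2 at each concentration.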

[3] = tested on: S. typhimurium TA100; experiment: Ames test, strain TA100; format: cell-based, Salmonella typhimurium
[4] = tested on: S. typhimurium TA98; experiment: Ames test, strain TA98; format: cell-based, Salmonella typhimurium
[5] = tested on: MCF-7 cells; details: proliferative activity at 10^–7 to 10^–5 M; cited from earlier work
[6] = tested on: S. typhimurium TA102
[7] = tested on: ERα; details: competing with E2; cited from earlier work
[8] = tested on: S. typhimurium tester strains (TA98, TA100, and TA102); experiment: Ames test, overall over three strains; format: cell-based, Salmonella typhimurium
[9] = tested on: zebrafish embryos; details: cited from earlier work
[10] = tested on: S. typhimurium; details: incorporation or preincubation Ames assays, 10–3333 μg/plate; cited from earlier work
[11] = tested on: chicken embryo; experiment: Chicken embryonic assay; format: in vivo; details: egg injection, day 18
[12] = TA100 +S9, 5 × 10^–2 pmol/plate
[13] = TA100 +S9, 5 × 10^–3 pmol/plate
[14] = TA100 +S9, 5 × 10^–4 pmol/plate
[15] = TA100 +S9, 5 × 10^–5 pmol/plate
[16] = TA100 -S9, 5 × 10^–2 pmol/plate
[17] = TA100 -S9, 5 × 10^–3 pmol/plate
[18] = TA100 -S9, 5 × 10^–4 pmol/plate
[19] = TA100 -S9, 5 × 10^–5 pmol/plate
[20] = TA102 +S9, 5 × 10^–2 pmol/plate
[21] = TA102 +S9, 5 × 10^–3 pmol/plate
[22] = TA102 +S9, 5 × 10^–4 pmol/plate
[23] = TA102 +S9, 5 × 10^–5 pmol/plate
[24] = TA102 -S9, 5 × 10^–2 pmol/plate
[25] = TA102 -S9, 5 × 10^–3 pmol/plate
[26] = TA102 -S9, 5 × 10^–4 pmol/plate
[27] = TA102 -S9, 5 × 10^–5 pmol/plate
[28] = higher dose (0.5 mM: 450–500 μg/kg; E2 0.1 mM: 91 μg/kg)
[29] = lower dose (0.05 mM: 45–50 μg/kg; E2 0.01 mM: 9.1 μg/kg)

SMILES: O=c1c(-c2ccc(O)cc2)coc2cc(O)cc(O)c12 [genistein]
- binding affinity for ERβ [1]: 87%
- EEF (estradiol equivalent factor) ([2]; EC50 of E2 divided by that of the test compound): 0.08
- EC50 ([2]; Homo sapiens, MCF7): 0.12 nM
- max % RME2 ([2]; highest % RME2 (relative maximum % E2) in test range 10^–12–10^–7 M): 48%
- MI ([3]; TA100 +S9, 0.5 pmol/plate): 1.0
- number of revertants/plate (M ± SD) ([3]; TA100 +S9, 0.5 pmol/plate): 307 ± 7 revertants/plate
- MI ([3]; TA100 +S9, 5 pmol/plate): 0.9
- number of revertants/plate (M ± SD) ([3]; TA100 +S9, 5 pmol/plate): 301 ± 13 revertants/plate
- MI ([3]; TA100 +S9, 50 pmol/plate): 0.9
- number of revertants/plate (M ± SD) ([3]; TA100 +S9, 50 pmol/plate): 296 ± 11 revertants/plate
- MI [3, 12]: 1.0
- number of revertants/plate (M ± SD) [3, 12]: 308 ± 8 revertants/plate
- MI [3, 13]: 1.0
- number of revertants/plate (M ± SD) [3, 13]: 313 ± 11 revertants/plate
- MI [3, 14]: 0.9
- number of revertants/plate (M ± SD) [3, 14]: 301 ± 4 revertants/plate
- MI [3, 15]: 0.9
- number of revertants/plate (M ± SD) [3, 15]: 294 ± 6 revertants/plate
- MI ([3]; TA100 -S9, 0.5 pmol/plate): 1.0
- number of revertants/plate (M ± SD) ([3]; TA100 -S9, 0.5 pmol/plate): 103 ± 10 revertants/plate
- MI ([3]; TA100 -S9, 5 pmol/plate): 0.9
- number of revertants/plate (M ± SD) ([3]; TA100 -S9, 5 pmol/plate): 96 ± 4 revertants/plate
- MI ([3]; TA100 -S9, 50 pmol/plate): 0.8
- number of revertants/plate (M ± SD) ([3]; TA100 -S9, 50 pmol/plate): 80 ± 12 revertants/plate
- MI [3, 16]: 0.9
- number of revertants/plate (M ± SD) [3, 16]: 97 ± 11 revertants/plate
- MI [3, 17]: 1.0
- number of revertants/plate (M ± SD) [3, 17]: 100 ± 11 revertants/plate
- MI [3, 18]: 0.9
- number of revertants/plate (M ± SD) [3, 18]: 94 ± 8 revertants/plate
- MI [3, 19]: 1.0
- number of revertants/plate (M ± SD) [3, 19]: 98 ± 6 revertants/plate
- MI ([4]; TA98 +S9, 0.5 pmol/plate): 1.1
- number of revertants/plate (M ± SD) ([4]; TA98 +S9, 0.5 pmol/plate): 26 ± 13 revertants/plate
- MI ([4]; TA98 +S9, 5 pmol/plate): 1.0
- number of revertants/plate (M ± SD) ([4]; TA98 +S9, 5 pmol/plate): 23 ± 14 revertants/plate
- MI ([4]; TA98 +S9, 50 pmol/plate): 1.2
- number of revertants/plate (M ± SD) ([4]; TA98 +S9, 50 pmol/plate): 28 ± 16 revertants/plate
- MI ([4]; TA98 +S9, 5 × 10^–2 pmol/plate): 1.2
- number of revertants/plate (M ± SD) ([4]; TA98 +S9, 5 × 10^–2 pmol/plate): 28 ± 5 revertants/plate
- MI ([4]; TA98 +S9, 5 × 10^–3 pmol/plate): 1.2
- number of revertants/plate (M ± SD) ([4]; TA98 +S9, 5 × 10^–3 pmol/plate): 28 ± 10 revertants/plate
- MI ([4]; TA98 +S9, 5 × 10^–4 pmol/plate): 1.0
- number of revertants/plate (M ± SD) ([4]; TA98 +S9, 5 × 10^–4 pmol/plate): 24 ± 8 revertants/plate
- MI ([4]; TA98 +S9, 5 × 10^–5 pmol/plate): 0.8
- number of revertants/plate (M ± SD) ([4]; TA98 +S9, 5 × 10^–5 pmol/plate): 19 ± 6 revertants/plate
- MI ([4]; TA98 -S9, 0.5 pmol/plate): 0.7
- number of revertants/plate (M ± SD) ([4]; TA98 -S9, 0.5 pmol/plate): 15 ± 1 revertants/plate
- MI ([4]; TA98 -S9, 5 pmol/plate): 0.8
- number of revertants/plate (M ± SD) ([4]; TA98 -S9, 5 pmol/plate): 18 ± 6 revertants/plate
- MI ([4]; TA98 -S9, 50 pmol/plate): 0.6
- number of revertants/plate (M ± SD) ([4]; TA98 -S9, 50 pmol/plate): 13 ± 4 revertants/plate
- MI ([4]; TA98 -S9, 5 × 10^–2 pmol/plate): 0.7
- number of revertants/plate (M ± SD) ([4]; TA98 -S9, 5 × 10^–2 pmol/plate): 16 ± 2 revertants/plate
- MI ([4]; TA98 -S9, 5 × 10^–3 pmol/plate): 0.5
- number of revertants/plate (M ± SD) ([4]; TA98 -S9, 5 × 10^–3 pmol/plate): 11 ± 1 revertants/plate
- MI ([4]; TA98 -S9, 5 × 10^–4 pmol/plate): 0.6
- number of revertants/plate (M ± SD) ([4]; TA98 -S9, 5 × 10^–4 pmol/plate): 13 ± 6 revertants/plate
- MI ([4]; TA98 -S9, 5 × 10^–5 pmol/plate): 0.7
- number of revertants/plate (M ± SD) ([4]; TA98 -S9, 5 × 10^–5 pmol/plate): 15 ± 4 revertants/plate
- concentration of maximum proliferative activity in MCF-7 cells [5]: 10^–6 M
- MI ([6]; TA102 +S9, 0.5 pmol/plate): 1.1
- number of revertants/plate (M ± SD) ([6]; TA102 +S9, 0.5 pmol/plate): 336 ± 17 revertants/plate
- MI ([6]; TA102 +S9, 5 pmol/plate): 1.0
- number of revertants/plate (M ± SD) ([6]; TA102 +S9, 5 pmol/plate): 299 ± 4 revertants/plate
- MI ([6]; TA102 +S9, 50 pmol/plate): 1.1
- number of revertants/plate (M ± SD) ([6]; TA102 +S9, 50 pmol/plate): 324 ± 28 revertants/plate
- MI [6, 20]: 1.0
- number of revertants/plate (M ± SD) [6, 20]: 311 ± 18 revertants/plate
- MI [6, 21]: 1.0
- number of revertants/plate (M ± SD) [6, 21]: 312 ± 13 revertants/plate
- MI [6, 22]: 0.9
- number of revertants/plate (M ± SD) [6, 22]: 285 ± 10 revertants/plate
- MI [6, 23]: 0.9
- number of revertants/plate (M ± SD) [6, 23]: 290 ± 4 revertants/plate
- MI ([6]; TA102 -S9, 0.5 pmol/plate): 1.0
- number of revertants/plate (M ± SD) ([6]; TA102 -S9, 0.5 pmol/plate): 247 ± 18 revertants/plate
- MI ([6]; TA102 -S9, 5 pmol/plate): 0.9
- number of revertants/plate (M ± SD) ([6]; TA102 -S9, 5 pmol/plate): 240 ± 8 revertants/plate
- MI ([6]; TA102 -S9, 50 pmol/plate): 0.8
- number of revertants/plate (M ± SD) ([6]; TA102 -S9, 50 pmol/plate): 215 ± 27 revertants/plate
- MI [6, 24]: 0.9
- number of revertants/plate (M ± SD) [6, 24]: 222 ± 30 revertants/plate
- MI [6, 25]: 0.8
- number of revertants/plate (M ± SD) [6, 25]: 198 ± 8 revertants/plate
- MI [6, 26]: 0.8
- number of revertants/plate (M ± SD) [6, 26]: 196 ± 20 revertants/plate
- MI [6, 27]: 0.8
- number of revertants/plate (M ± SD) [6, 27]: 207 ± 5 revertants/plate
- binding affinity for ERα [7]: 4%
- Ames test outcome (signs of mutagenicity) ([8]; 5 × 10^–5 to 50 pmol/plate, with or without S9): did not significantly increase numbers at any strains and test concentrations; also recorded: did not demonstrate such a sign
- max MI value ([8]; highest MI from test range 5 × 10^–5 to 50 pmol/plate): 1.2
- developmental toxicity in zebrafish model ([9]; at 1–50 μM): showing developmental toxicity
- survival rate for zebrafish embryos ([9]; exposure at 0.025 to 0.1 mM): significantly decreased the survival rate
- mutagenic activity in Ames assays [10]: No mutagenic activity
- LSI (liver somatic index) [11, 28]: 2.12 ± 0.14%
- malformation rate [11, 28]: 0.0%
- mortality rate [11, 28]: 50%
- number of dead chicken embryo [11, 28]: 5
- number of malformation chicken embryo [11, 28]: 0
- weights: embryo [11, 28]: 23.88 ± 2.02 g
- weights: heart [11, 28]: 0.20 ± 0.03 g
- weights: liver [11, 28]: 0.50 ± 0.09 g
- LSI (liver somatic index) [11, 29]: 2.05 ± 0.44%
- REEW (ratio of embryo to egg weight) [11, 29]: 0.41 ± 0.049
- malformation rate [11, 29]: 0.0%
- mortality rate [11, 29]: 40.0%
- number of dead chicken embryo [11, 29]: 4
- number of malformation chicken embryo [11, 29]: 0
- weights: embryo [11, 29]: 21.96 ± 0.73 g
- weights: heart [11, 29]: 0.17 ± 0.01 g
- weights: liver [11, 29]: 0.46 ± 0.10 g
